Results published in ChEMBL document CHEMBL4219124, “Alleviating CYP and hERG liabilities by structure optimization of dihydrofuran-fused tricyclic benzo[d]imidazole series - Potent, selective and orally efficacious microsomal prostaglandin E synthase-1 (mPGES-1) inhibitors: Part-2” (Bioorg Med Chem Lett, 2018).

What was measured:
[1] = target: Prostaglandin F synthase (Homo sapiens); assay: Inhibition of human PGF synthase assessed as decrease in PGF2alpha production
Prostaglandin E synthase = target: T1, Prostaglandin E synthase (Homo sapiens, UniProt O14684); assay: Inhibition of mPGES1 in human A549 cells assessed as reduction in IL-1beta-induced PGE2 production preincubated for 30 mins followed by incubation with IL-1beta for 16 to 20 hrs measured after 10 mins by HTRF assay; assay type: cell-based
T1 sequence (O14684 whole entry): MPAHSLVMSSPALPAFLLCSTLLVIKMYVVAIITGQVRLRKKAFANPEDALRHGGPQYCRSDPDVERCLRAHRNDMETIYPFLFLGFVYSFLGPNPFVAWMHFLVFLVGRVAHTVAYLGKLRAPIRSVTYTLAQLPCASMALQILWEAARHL

[2] = target: T2, Cytosolic phospholipase A2 (Homo sapiens) (UniProt P47712); assay: Inhibition of cPLA2 (unknown origin) at 10 uM relative to control
T2 sequence (whole entry): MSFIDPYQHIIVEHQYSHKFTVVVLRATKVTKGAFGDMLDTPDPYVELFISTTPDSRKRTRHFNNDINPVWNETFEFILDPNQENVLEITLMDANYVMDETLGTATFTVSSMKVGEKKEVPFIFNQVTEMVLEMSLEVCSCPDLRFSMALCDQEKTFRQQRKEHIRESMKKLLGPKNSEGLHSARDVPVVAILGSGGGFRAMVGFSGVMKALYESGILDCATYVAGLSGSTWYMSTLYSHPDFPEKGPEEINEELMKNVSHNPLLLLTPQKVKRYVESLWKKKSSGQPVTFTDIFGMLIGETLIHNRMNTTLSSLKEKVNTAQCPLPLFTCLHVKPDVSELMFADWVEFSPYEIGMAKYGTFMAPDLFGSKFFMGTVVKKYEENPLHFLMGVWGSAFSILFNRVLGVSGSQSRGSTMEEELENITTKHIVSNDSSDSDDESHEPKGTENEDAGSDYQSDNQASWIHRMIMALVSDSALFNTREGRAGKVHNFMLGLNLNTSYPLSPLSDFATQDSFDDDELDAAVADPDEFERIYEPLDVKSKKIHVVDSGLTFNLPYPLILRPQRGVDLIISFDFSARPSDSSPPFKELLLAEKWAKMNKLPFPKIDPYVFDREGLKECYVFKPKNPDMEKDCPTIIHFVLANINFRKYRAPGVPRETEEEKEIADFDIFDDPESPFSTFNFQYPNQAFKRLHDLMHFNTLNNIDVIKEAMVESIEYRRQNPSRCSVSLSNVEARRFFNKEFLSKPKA
In short: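 Selectivity panel against other prostanoid-pathway enzymes. % inhibition values are means of at least two experiments, each in duplicate.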

[3] = Apparent volume of distribution in cynomolgus monkey at 1 mg/kg, iv; assay type: ADME, organism-based, Macaca fascicularis; conditions: in vivo, read-out: Vz
In short: (§1)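 Intravenous dose of 1 mg/kg; clearance and Vz derived from the i.v. arm. Rat (male Sprague-Dawley) vehicle 20% NMP + 20% ethanol + 60% PEG 200, mean ± SD (n = 3). Dog vehicle 20% NMP + 20% EtOH + 10% PG + 50% PEG 200:water (3:2). Monkey vehicle 10% NMP + 10% ethanol + 10% PEG + 70% PEG200:water (3:2).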

[4] = Protein binding in dog plasma at 10 uM after 5 hrs by equilibrium dialysis based LC-MS/MS analysis; assay type: ADME, cell-free, Canis lupus familiaris; conditions: read-out: PPB (converted)
In short: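 Equilibrium dialysis at 10 μM compound; result expressed as percent bound.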

[5] = Ratio of drug uptake in brain to plasma of Dunkin-Hartley guinea pig at 10 mg/kg, po; assay type: ADME, organism-based, Cavia porcellus; conditions: for Kp: Dunkin-Hartley, brain/plasma, read-out: BPR
[6] = Cmax in cynomolgus monkey at 10 mg/kg, po; assay type: ADME, organism-based, Macaca fascicularis; parameters: dose 10 mg/kg, route oral; conditions: in vivo
In short: (§2)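 Single oral dose of 10 mg/kg. Cmax and AUC0-24 taken from the oral arm. Rat: male Sprague-Dawley, dosed in 0.5% methylcellulose suspension, mean ± SD (n = 3). Guinea pig: 20% NMP + 0.5% MC suspension, mean ± SD (n = 3). Dog and cynomolgus monkey: 2.5 μL/mL Tween 80 + 0.5 (w/v) MC suspension.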

[7] = Tmax in cynomolgus monkey at 10 mg/kg, po; assay type: ADME, organism-based, Macaca fascicularis; conditions: in vivo
In short: (§3)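 Tmax from oral 10 mg/kg dosing. Rat: male Sprague-Dawley, 0.5% MC suspension, n = 3. Guinea pig: 20% NMP + 0.5% MC suspension, n = 3. Dog and monkey: 2.5 μL/mL Tween 80 + 0.5% MC suspension.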

[8] = Apparent volume of distribution in Sprague-Dawley rat at 1 mg/kg, iv; assay type: ADME, organism-based; conditions: in vivo, read-out: Vz
In short: as §1

[9] = Apparent volume of distribution in Beagle dog at 1 mg/kg, iv; assay type: ADME, organism-based, Canis lupus familiaris; conditions: in vivo, read-out: Vz
In short: as §1

[10] = Oral bioavailability in Sprague-Dawley rat at 10 mg/kg; assay type: ADME, organism-based; conditions: in vivo
In short: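 Plasma PK after 1 mg/kg i.v. and 10 mg/kg p.o.; %F from both routes. Rat: male Sprague-Dawley, oral 0.5% methylcellulose suspension, i.v. 20% NMP/20% ethanol/60% PEG 200, n = 3. Dog oral: Tween 80 2.5 μL/mL + 0.5% MC suspension. Monkey oral: same Tween/MC suspension; i.v. 10% NMP/10% ethanol/10% PEG/70% PEG200-water premix.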

[11] = Tmax in Dunkin-Hartley guinea pig at 10 mg/kg, po; assay type: ADME, organism-based, Cavia porcellus; conditions: in vivo
In short: as §3

[12] = Cmax in Beagle dog at 10 mg/kg, po; assay type: ADME, organism-based, Canis lupus familiaris; parameters: dose 10 mg/kg, route oral; conditions: in vivo
In short: as §2

[13] = Cmax in Dunkin-Hartley guinea pig at 10 mg/kg, po; assay type: ADME, organism-based, Cavia porcellus; parameters: dose 10 mg/kg, route oral; conditions: in vivo
In short: as §2

[14] = Half life in Beagle dog at 10 mg/kg, po; assay type: ADME, organism-based, Canis lupus familiaris; conditions: in vivo
In short: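 Half-life calculated from plasma profiles after oral dosing at 10 mg/kg. Rat: male Sprague-Dawley, 0.5% methylcellulose suspension, n = 3. Dog and cynomolgus monkey: Tween 80 (2.5 μL/mL) + 0.5 (w/v) MC suspension.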

[15] = target: T3, Nuclear receptor subfamily 1 group I member 2 (Homo sapiens, UniProt O75469); assay: Activation of human PXR at 10 uM relative to rifampicin; assay type: ADME
T3 sequence (O75469 whole entry): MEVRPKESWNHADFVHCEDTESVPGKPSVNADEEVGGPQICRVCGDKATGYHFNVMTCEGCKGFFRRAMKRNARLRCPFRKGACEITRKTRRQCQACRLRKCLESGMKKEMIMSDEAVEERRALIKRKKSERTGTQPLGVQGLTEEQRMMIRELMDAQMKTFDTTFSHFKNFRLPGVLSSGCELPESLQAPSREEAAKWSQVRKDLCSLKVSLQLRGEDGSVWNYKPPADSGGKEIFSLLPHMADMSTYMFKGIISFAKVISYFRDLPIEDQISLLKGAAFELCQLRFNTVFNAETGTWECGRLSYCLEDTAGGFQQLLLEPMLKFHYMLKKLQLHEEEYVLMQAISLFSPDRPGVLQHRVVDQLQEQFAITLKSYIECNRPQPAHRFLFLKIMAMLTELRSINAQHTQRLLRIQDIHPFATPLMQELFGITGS
In short: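 Activation of human PXR with test compound at 10 µM, expressed relative to the rifampicin effect.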

[16] = Apparent passive permeability of the compound by PAMPA; assay type: ADME
In short: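 Passive permeability by PAMPA, using a 2% lecithin in dodecane membrane. Run in triplicate.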

| SMILES | IC50 [1] | IC50 (Prostaglandin E synthase) | inhibition [2] | Vd [3] | fraction unbound at 5 h, 10 µM [4] | Kp [5] | Cmax [6] | Tmax [7] | Vd [8] | Vd [9] | bioavailability [10] | Tmax [11] | Cmax [12] | Cmax [13] | half-life [14] | Activity [15] | Papp [16] | BPR ([5]; brain, BLD = below limit of detection) |
| --- | --- | --- | --- | --- | --- | --- | --- | --- | --- | --- | --- | --- | --- | --- | --- | --- | --- | --- |
| Cn1c(Nc2c(F)cccc2Cl)nc2cc(C(=O)Nc3cccc(C(F)(F)F)c3)c3c(c21)CC(C)(C)O3 | 3180 nM | 3 nM | 10.6% |  |  |  |  |  |  |  |  |  |  |  |  |  |  |  |
| Cc1cccc(Cl)c1Nc1nc2cc(C(=O)Nc3cc(C(F)(F)F)ccc3F)c3c(c2[nH]1)CC(C)(C)O3 |  | 30 nM | 5.1% | 2.1 L/kg | 0.003 |  | 499 ng/mL | 12 h | 4.84 L/kg | 9.17 L/kg | 14% | 1 h | 843 ng/mL | 80 ng/mL | 20 h | 57% | 1.34 ×10⁻⁶ cm/s | Bld |
| CC1(C)Cc2c(c(C(=O)Nc3cc(C(F)(F)F)ccc3F)cc3nc(Nc4c(F)cccc4Cl)[nH]c23)O1 | 2470 nM | 9.6 nM | 22.9% |  |  |  |  |  |  |  |  |  |  |  |  |  | 0.62 ×10⁻⁶ cm/s |  |

More lines, in order of falling IC50 (Prostaglandin E synthase), values ahead:

| IC50 [1] | IC50 (Prostaglandin E synthase) | inhibition [2] | Vd [3] | fraction unbound at 5 h, 10 µM [4] | Kp [5] | Cmax [6] | Tmax [7] | Vd [8] | Vd [9] | bioavailability [10] | Tmax [11] | Cmax [12] | Cmax [13] | half-life [14] | Activity [15] | Papp [16] | BPR ([5]; brain, BLD = below limit of detection) | SMILES |
| --- | --- | --- | --- | --- | --- | --- | --- | --- | --- | --- | --- | --- | --- | --- | --- | --- | --- | --- |
| 2320 nM | 14 nM |  | 1.83 L/kg | 0.009 | 0.44 | 680 ng/mL | 24 h | 3.85 L/kg | 1.94 L/kg | 91% | 2 h | 492 ng/mL | 361 ng/mL | 14.4 h | 34% | 0.33 ×10⁻⁶ cm/s |  | CC1(C)Cc2c(c(C(=O)Nc3ccc(F)c(C(F)(F)F)c3)cc3nc(Nc4c(F)cccc4Cl)[nH]c23)O1 |
|  | 4.1 nM | 4.3% | 4.1 L/kg | 0.008 | 0.58 | 323 ng/mL | 6 h | 3.77 L/kg | 5.4 L/kg | 43% | 12 h | 336 ng/mL | 91 ng/mL | 17 h | 46% | 0.63 ×10⁻⁶ cm/s |  | CC1(C)Cc2c(c(C(=O)Nc3ccc(C(F)(F)F)cn3)cc3nc(Nc4c(Cl)cccc4Cl)[nH]c23)O1 |
